# Only some compounds are listed: those with a hit (about 2.5% of all), similar ones and a draw of the others.
# Bfl-1 A1 inh = caspase 3/7 activation in MEF A1-2A-BIM cells, primary screen, A1 inhibitor project, cell-based, luminescence, HTS; Caspase-Glo 3/7 luminescence, 3 h; percent of clofoctol response, vehicle zero; caspase activation, % (concentration not given with the values); actives 0.066% (n = 330,000); AID 2462, 2010;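 active = over half of replicate activation scores above 10%, or exactly half above 10 with the replicate mean above 10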
# MC4R ag barr = MC4R agonists recruiting beta-arrestin, primary screen, cell-based, luminescence, agonist arm of biased-ligand search; Melanocortin receptor 4 (Homo sapiens), P32245; U2OS MC4R beta-arrestin complementation; percent of melanotan II response, DMSO zero; activation, % at 8.9 µM; actives 0.98% (n = 360,000);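 active = activation above a per-plate cutoff, the mean activation of sample wells on that plate plus 3 SD, cut at about 8% in these data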
# NALP1 inh = NALP1 inflammasome inhibitors in reconstituted yeast, colorimetric, S. cerevisiae, triplicate retest; S. cerevisiae NALP1/ASC/caspase-1 growth, X-gal OD620, 72 h; inhibition, % at 10 µM; actives 0.61% (n = 280,000); in the data active = inhibition mostly above about 24%, no sharp cut-off; inactive = mostly below about 32%
# NALP3 yeast inh = NALP3 inflammasome inhibitors in reconstituted yeast, primary screen, luminescence, uHTS. Yeast reconstituted NLRP3/ASC/caspase-1, beta-gal luminescence, 24 h. inhibition, % at 10 µM. actives 0.39% (n = 330,000). AID 2825, 2010;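 active = inhibition of 50% or more; inactive = inhibition below 50%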;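 also: plate controls were induced DMSO wells for no effect and uninduced yeast grown without galactose for full effect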
# TbMetRS inhib = T. brucei MetRS inhibitors, primary screen, biochemical, luminescence. AID 624268, 2012. actives 0.4% (n = 360,000). purified T. brucei MetRS, ATP depletion, Kinase-Glo luminescence. inhibition, % at 11.9 µM. methionyl-tRNA synthetase (Trypanosoma brucei brucei);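 active = inhibition above a per-plate cutoff of the control wells' mean inhibition plus 3 SD, cut at about 5.5% in these data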;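 also: 0% = DMSO wells median and 100% = median of wells with control inhibitor compound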
#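 Material: T. brucei methionyl-tRNA synthetase, purified; reagent: substrates ATP, L-methionine and bulk Escherichia coli tRNA; dosing: 11.9 µM single point; timing: 15 min plus 2 h at 25 °C; detection: luminescence of leftover ATP; evaluation: % inhibition; control set: DMSO-only wells as low control; replicates: singlicate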
# MC4R antag cAMP = MC4R antagonists of cAMP signaling, primary screen, cell-based, TR-FRET, antagonist arm of biased-ligand search; Melanocortin receptor 4 (Homo sapiens), P32245; MC4R-expressing cells, MTII-stimulated cAMP, LANCE TR-FRET; inhibition, % at 6.5 µM; actives 0.48% (n = 360,000);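 active = inhibition above its plate's cutoff, the mean of tested wells on that plate plus 3 SD, cut at about 29% in these data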;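 also: 0% = Melanotan II alone and 100% = Melanotan II plus saturating MCL0020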
#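 Assay system: U2OS cells stably expressing human melanocortin 4 receptor (MC4R) / Dosing: 6.5 µM / Timing: compound 30 min, challenge 1 h, detection 1 h / Measured by: Eu-cAMP/anti-cAMP TR-FRET, emission 671 nm / Replicates: singlicate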
# MC4R barr ag = MC4R beta-arrestin agonists, retest, confirmation, cell-based, luminescence, U2OS; shares compounds with MC4R ag barr; U2OS MC4R beta-arrestin recruitment; scaled DMSO 0%, Melanotan II 100%; activation, % at 8.9 µM; actives 31% (n = 2,400); AID 602192, 2012;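 active = mean activation across replicates above the hit cutoff set in the earlier primary screen, cut at about 8% in these data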
# MOR-DOR barr ag = agonists of MOR-DOR heterodimerization, counter-screen for MC4R biased agonist project, cell-based, luminescence; shares compounds with MC4R ag barr; U2OS PathHunter beta-arrestin, beta-gal luminescence; percent of deltorphin B response, DMSO zero; activation, % at 9.2 µM; actives 5.8% (n = 2,400); AID 602194, 2012;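 active = mean activation across replicates exceeds the hit threshold derived in the earlier primary screen, cut at about 18% in these data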;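 also: 100% = deltorphin B at 0.9 µM final and 0% = DMSO alone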
# Target sequence (P35372 whole entry, looked up): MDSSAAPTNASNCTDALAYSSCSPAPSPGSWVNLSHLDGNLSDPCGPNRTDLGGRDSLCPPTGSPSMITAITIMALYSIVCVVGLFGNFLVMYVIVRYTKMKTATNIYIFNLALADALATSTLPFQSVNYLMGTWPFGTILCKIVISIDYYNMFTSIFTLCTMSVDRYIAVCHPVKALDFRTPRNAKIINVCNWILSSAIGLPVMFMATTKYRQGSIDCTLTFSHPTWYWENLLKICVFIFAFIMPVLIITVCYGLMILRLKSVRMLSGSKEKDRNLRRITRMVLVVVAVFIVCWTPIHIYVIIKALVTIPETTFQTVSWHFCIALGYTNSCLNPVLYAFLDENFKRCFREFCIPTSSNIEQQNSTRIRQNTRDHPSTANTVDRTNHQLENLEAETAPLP
# Target sequence (P41143 whole entry, looked up): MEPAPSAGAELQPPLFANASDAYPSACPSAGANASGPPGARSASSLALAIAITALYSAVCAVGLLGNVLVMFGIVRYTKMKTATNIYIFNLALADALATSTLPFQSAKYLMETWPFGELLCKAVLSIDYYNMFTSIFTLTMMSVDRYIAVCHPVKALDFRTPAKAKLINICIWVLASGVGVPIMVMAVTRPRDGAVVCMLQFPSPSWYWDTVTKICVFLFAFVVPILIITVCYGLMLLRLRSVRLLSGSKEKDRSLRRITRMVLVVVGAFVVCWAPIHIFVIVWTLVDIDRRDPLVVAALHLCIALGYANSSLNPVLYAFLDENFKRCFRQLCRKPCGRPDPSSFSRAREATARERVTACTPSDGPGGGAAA
# * = called active by the depositor; . = not tested or not shown.
SMILES,Bfl-1 A1 inh,MC4R ag barr,NALP1 inh,NALP3 yeast inh,TbMetRS inhib,MC4R antag cAMP,MC4R barr ag,MOR-DOR barr ag
O=C1NC[C@H](CCCCN2C[C@H](Cc3ccc(O)cc3)N(CCc3ccccc3)C(=O)C2=O)N(Cc2ccccc2)C1=O,.,.,.,.,-0.2,.,.,.
COc1ccccc1-n1nnnc1SCC(=O)N1CCCC1=O,0.1,0.4,3.7,8.2,-0.5,-1.0,.,.
Cc1ccc2c(Cl)cc(Cl)c(OCC(=O)NC(=O)NCc3ccco3)c2n1,-0.3,10.8*,11.1,3.1,1.3,11.8,2.4,2.6
O=C(CCCCCn1c(=S)[nH]c2ccc(N3CCOCC3)cc2c1=O)NCCc1ccccc1,-0.5,18.4*,8.3,3.0,0.3,4.5,-0.2,18.3*
COc1cccc(-c2cnc3c(NC=O)cc(-c4ccc(O)c(OC)c4)cn23)c1,.,30.3*,.,.,0.0,-4.5,30.4*,4.0
CCOC(=O)c1ccc(NC(=O)Cn2cc3c(n2)CCC(C)C3)cc1 (stereo not drawn),-0.9,13.3*,25.8,29.1,-0.5,3.0,2.1,5.0
O=C(N/N=C/c1ccc(Cl)cc1)Nc1ccccc1,0.3,5.7,11.3,-11.9,-0.8,-7.1,.,.
S=C(NCCCNC(=S)Nc1ccccc1)Nc1ccccc1,0.2,-0.9,0.3,1.4,0.3,23.2,.,.
COc1ccc(N2CCN(C(=O)c3ccc(Br)cc3)CC2)c([N+](=O)[O-])c1,-0.3,-1.5,13.8,40.0,2.3,3.3,.,.
COc1ccc(-c2nn(-c3ccccc3)cc2/C=C/C(=O)OCC(=O)Nc2ccc(C#N)cc2)cc1,0.6,10.1*,20.2,19.3,-0.8,3.2,-1.3,4.1
Nc1c(C(=O)NCCN2CCOCC2)c2nc3ccccc3nc2n1-c1cccc(F)c1,0.3,0.2,9.0,9.5,-0.9,3.1,.,.
CC1(C(=O)NS(=O)(=O)c2ccccc2)CCN1C(=O)COc1ccc(Cl)cc1 (stereo not drawn),.,0.3,.,.,-0.2,-1.4,.,.
O=C(NCCNc1ccc([N+](=O)[O-])cc1)c1ccccc1Cl,.,0.3,.,.,0.5,0.6,.,.
Cc1cc(C)cc(OCC(=O)Nc2ccccc2C(=O)NCc2ccco2)c1,0.4,31.4*,26.0,-0.5,0.1,-1.4,1.0,5.0
CCN(CC(=O)Nc1c(F)cccc1F)C(=O)CNC(=O)c1ccc(C)s1,0.2,-0.5,1.4,-7.5,-0.1,-1.3,.,.
CN(C)S(=O)(=O)c1ccc(N2CCCC2)c(C(=O)NCC2CCCO2)c1 (stereo not drawn),-0.4,-3.0,.,18.2,-0.3,8.9,.,.
CN(CC(=O)Nc1ccccc1C(F)(F)F)C(=O)C1CCN(S(=O)(=O)c2ccc3c(c2)OCCO3)CC1,-0.4,2.4,.,2.8,-0.3,7.6,.,.
Cc1ccc(C)c(NC(=O)CN(C)C(=O)Cc2ccc(Cl)cc2Cl)c1,0.9,-1.0,2.1,21.0,-0.8,-2.0,.,.
CC(C)c1ccc(NS(=O)(=O)c2ccc(-n3cccn3)cc2)cc1,-0.1,13.3*,11.2,-2.0,1.0,2.7,16.9*,10.7
Cc1ccc(NC(=O)C(C)OC(=O)CCC2CCCCC2)cc1 (stereo not drawn),2.6,10.5*,.,-3.6,-0.1,7.0,3.1,5.6
CN(CC(=O)Nc1ccc(Cl)c(Cl)c1)CC(=O)N1CCc2ccccc21,.,-0.6,.,.,0.6,6.9,.,.
O=C(NC(=S)NCCC1=CCCCC1)c1ccco1,-0.6,10.1*,9.4,-29.5,0.1,9.8,-0.9,6.6
CCC[C@H]1COCCS(=O)(=O)N1Cc1ccc(Br)cc1,0.6,.,10.8,22.6,.,.,.,.
Cc1ccc(C2=N/C(=C\c3ccc(F)cc3)C(=O)N2)cc1,1.0,22.1*,.,30.2,-0.1,-0.2,3.0,1.8
CC(=O)c1ccc2c(c1)Cc1cc(C(C)=O)ccc1-2,1.0,14.1*,26.6,39.7,-1.0,-4.6,-0.6,7.6
SMILES,Bfl-1 A1 inh,MC4R ag barr,NALP1 inh,NALP3 yeast inh,TbMetRS inhib,MC4R antag cAMP,MC4R barr ag,MOR-DOR barr ag
O=C(COC(=O)c1n[nH]c2ccccc12)NC(=O)NC12CC3CC(CC(C3)C1)C2,-0.1,18.3*,-6.8,3.6,-0.5,1.8,2.9,6.7
COc1cc(C(C[N+](=O)[O-])c2c(C)[nH]c3ccccc23)ccc1O (stereo not drawn),0.1,-2.4,6.5,10.2,0.2,6.3,.,.
O=C(CNCC1CCCCC1)Nc1ccc(OC(F)(F)F)cc1,-0.3,14.6*,15.2,28.4,0.0,-2.7,8.1,8.9
Cc1ccccc1N=C1SC(CC(=O)Nc2ccc3ccccc3c2)C(=O)N1Cc1ccccn1 (stereo not drawn),0.8,-2.9,12.3,15.2,-0.6,19.8,.,.
Cc1cc2nc(NCCCO)n(CC(=O)c3cc(C(C)(C)C)c(O)c(C(C)(C)C)c3)c2cc1C,-0.3,13.2*,.,14.1,0.6,6.7,5.7,11.1
COC(=O)c1cc(-c2ccc(Cl)cc2)n[nH]1,-1.3,-2.7,-7.5,6.5,0.8,-1.5,.,.
COc1cc2c(-c3ccc(O)cc3)nc3c(c(C)nn3-c3ccccc3)c2cc1OC,0.6,10.1*,-27.6,.,0.2,3.2,2.2,1.9
O=C(CSc1nc2ccccc2s1)Nc1ncccn1,-0.7,-1.7,-4.9,-1.6,-0.1,0.3,.,.
COc1ccc(S(=O)(=O)N2CCOCC2)cc1NC(=O)CN1CCCc2ccccc21,0.5,-1.3,.,19.7,0.1,-7.0,.,.
C[C@H](CO)N1C[C@H](C)[C@@H](CN(C)S(=O)(=O)c2ccc(F)cc2)Oc2c(NC(=O)c3ccncc3)cccc2C1=O,.,0.3,.,.,-0.1,-3.4,.,.
Cc1cccc(C(=O)Nc2ccc(O)c3c(=O)cc(-c4ccccc4Cl)oc23)c1,0.2,16.8*,8.5,22.8,-0.3,7.5,0.4,2.9
O=C(CCCCCn1c(=S)[nH]c2ccc(N3CCOCC3)cc2c1=O)NCc1ccc(Cl)cc1,1.2,10.4*,-13.8,5.6,0.1,13.4,1.9,2.7
